Active and inactive are the calls of the source. The rule behind the calls is not given here.
Assays:
[1] = Membrane permeabilization activity assessed as release of calcein from liposomes after 10 mins by fluorescence assay; assay type: physicochemical; details: calcein-loaded liposomes, probe calcein
In short: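 Egg PC liposomes made by reversed-phase evaporation with 100 mM calcein (pH 7.4), washed free of untrapped dye in 10 mM phosphate buffer pH 6.8 with 150 mM NaCl. Diluted liposomes incubated with compound for 10 min at 30 °C; water as control. Calcein release read by fluorescence, excitation 490 nm, emission 520 nm.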

[2] = target: Prostaglandin G/H synthase 1 (Homo sapiens, UniProt P23219); experiment: Inhibition of human whole blood COX-1 assessed as production of TXB2 after 24 hrs by EIA
[3] = target: T1, Prostaglandin G/H synthase 2 (Homo sapiens, UniProt P35354); experiment: Inhibition of human whole blood COX-2 assessed as production of PGE2 after 24 hrs by EIA
T1 sequence (P35354 whole entry): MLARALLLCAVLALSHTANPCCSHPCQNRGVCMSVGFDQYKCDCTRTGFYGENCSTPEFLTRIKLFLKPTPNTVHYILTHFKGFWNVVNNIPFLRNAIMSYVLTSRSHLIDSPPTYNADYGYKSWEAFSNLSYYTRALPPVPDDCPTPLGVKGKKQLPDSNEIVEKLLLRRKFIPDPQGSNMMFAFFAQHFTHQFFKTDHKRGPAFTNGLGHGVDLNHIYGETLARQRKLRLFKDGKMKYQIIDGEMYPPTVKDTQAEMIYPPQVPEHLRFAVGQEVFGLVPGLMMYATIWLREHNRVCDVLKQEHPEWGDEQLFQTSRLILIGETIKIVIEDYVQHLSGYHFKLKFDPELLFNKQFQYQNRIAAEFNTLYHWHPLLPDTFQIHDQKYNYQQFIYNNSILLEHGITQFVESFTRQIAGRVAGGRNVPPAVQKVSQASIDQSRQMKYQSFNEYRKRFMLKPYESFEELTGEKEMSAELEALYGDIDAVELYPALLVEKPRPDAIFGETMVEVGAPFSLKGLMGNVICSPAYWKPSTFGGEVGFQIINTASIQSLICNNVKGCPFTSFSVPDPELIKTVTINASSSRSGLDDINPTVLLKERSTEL

Rattus norvegicus [4] = experiment: Reduction in PGE2 levels in fasted Wistar rat stomach at 40 to 50 mg/kg, po measured after 8 hrs; assay type: functional, organism-based
In short: (§1)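 Male Wistar rats (6 weeks, 180–200 g) fasted 18 h, then dosed orally with NSAIDs. Killed 8 h later and stomachs removed. Gastric PGE2 measured by EIA.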

Rattus norvegicus [5] = experiment: Antiinflammatory activity in Wistar rat assessed as inhibition of carrageenan-induced foot-pad edema at 10 mg/kg, po administered 1 hr before carrageenan challenge measured after 3 to 6 hrs by plethysmometer; assay type: functional, organism-based; parameters: dose 10 mg/kg
In short: (§2)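 Male Wistar rats (6 weeks, 180–200 g) given NSAIDs orally; 1 h later 100 μL of 1% carrageenan injected intradermally into the left hindpaw.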

Rattus norvegicus [6] = experiment: Inhibition of PGE2 production in carrageenan-induced Wistar rat foot-pad at 10 mg/kg, po administered 1 hr before carrageenan challenge by EIA; assay type: functional, organism-based; parameters: dose 10 mg/kg
Rattus norvegicus [7] = experiment: Ulcerogenicity in fasted Wistar rat assessed as damage in gastric mucosa at 40 to 50 mg/kg, po measured after 8 hrs; assay type: toxicity, organism-based; parameters: dose 40-50 mg/kg, route oral; details: in vivo
In short: (§3)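 Male Wistar rats (6 weeks, 180–200 g) fasted 18 h before oral NSAID dosing. Stomachs removed 8 h later. A blinded observer measured the area of each mucosal lesion in mm²; areas were summed into a gastric lesion index.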

Rattus norvegicus [8] = experiment: Antiinflammatory activity in Wistar rat assessed as inhibition of carrageenan-induced foot-pad edema at 13 mg/kg, po administered 1 hr before carrageenan challenge measured after 3 to 6 hrs by plethysmometer; assay type: functional, organism-based; parameters: dose 13 mg/kg; in short: as §2
Rattus norvegicus [9] = experiment: Reduction in PGE2 levels in fasted Wistar rat stomach at 50 to 67 mg/kg, po measured after 8 hrs; assay type: functional, organism-based; in short: as §1
Rattus norvegicus [10] = experiment: Inhibition of PGE2 production in carrageenan-induced Wistar rat foot-pad at 13 mg/kg, po administered 1 hr before carrageenan challenge by EIA; assay type: functional, organism-based; parameters: dose 13 mg/kg
Rattus norvegicus [11] = experiment: Ulcerogenicity in fasted Wistar rat assessed as damage in gastric mucosa at 50 to 67 mg/kg, po measured after 8 hrs; assay type: toxicity, organism-based; parameters: dose 50-67 mg/kg, route oral; details: in vivo; in short: as §3

Chain of Prostaglandin G/H synthase 1 (P23219 whole entry): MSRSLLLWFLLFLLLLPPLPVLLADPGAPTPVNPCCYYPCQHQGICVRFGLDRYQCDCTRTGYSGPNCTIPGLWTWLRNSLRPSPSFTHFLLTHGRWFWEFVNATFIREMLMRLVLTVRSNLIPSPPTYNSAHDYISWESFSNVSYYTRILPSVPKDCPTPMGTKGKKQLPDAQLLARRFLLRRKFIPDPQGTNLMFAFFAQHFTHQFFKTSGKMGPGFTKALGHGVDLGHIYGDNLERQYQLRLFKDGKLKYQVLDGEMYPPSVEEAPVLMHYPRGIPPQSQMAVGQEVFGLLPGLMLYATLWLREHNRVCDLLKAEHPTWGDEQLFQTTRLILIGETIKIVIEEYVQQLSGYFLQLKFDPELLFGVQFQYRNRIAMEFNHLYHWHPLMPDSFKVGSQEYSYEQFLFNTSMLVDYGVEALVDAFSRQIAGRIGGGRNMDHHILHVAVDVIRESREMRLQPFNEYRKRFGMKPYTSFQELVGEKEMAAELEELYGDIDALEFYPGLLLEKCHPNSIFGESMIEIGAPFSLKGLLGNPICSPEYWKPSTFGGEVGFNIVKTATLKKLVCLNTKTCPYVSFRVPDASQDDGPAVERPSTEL

SMILES | EC50 at 10 min [1] [mM] | IC50 [2] [µM] | IC50 [3] [µM] | further results
Cc1ccc(-c2cc(C(F)(F)F)nn2-c2ccc(S(N)(=O)=O)cc2)cc1 [CELECOXIB] | 0.09 | – | – | –
CC(C(=O)O)c1ccc(C[C@H]2CCC[C@H]2O)cc1-c1ccc(O)cc1 (mixture of isomers) | – | 47 | 17 | –
Cc1ccc(-c2cc(CC3CCCC3=O)ccc2C(C)C(=O)O)cc1 (stereo not drawn) | < 100 | 470 | 540 | –
CC(C(=O)O)c1ccc(CC2CCCC2=O)cc1I (stereo not drawn) | – | 270 | 540 | –
COc1ccc(-c2cc(C(C)C(=O)O)ccc2CC2CCCC2=O)cc1 (stereo not drawn) | < 100 | 800 | > 1000 | –
CC(C(=O)O)c1ccc(CC2CCCC2=O)c(-c2ccc(OC(F)(F)F)cc2)c1 (stereo not drawn) | < 10 | 460 | 72 | –
CC(C(=O)[O-])c1ccc(CC2CCCC2=O)cc1.[Na+] (stereo not drawn) [LOXOPROFEN SODIUM] | – | – | – | inhibition (Rattus norvegicus [4]): Active; Activity (Rattus norvegicus [5]): Active; inhibition (Rattus norvegicus [6]): Active; Activity (Rattus norvegicus [7]): Dose-dependent effect
CC(C(=O)O)c1ccc(CC2CCCC2=O)cc1Cl (stereo not drawn) | 100 | 4 | 2 | –
CC(C(=O)O)c1ccc(CC2CCCC2=O)cc1-c1ccc(C(=O)O)cc1 (stereo not drawn) | < 10 | > 1000 | 76 | –
CSc1ccc(-c2cc(C(C)C(=O)O)ccc2CC2CCCC2=O)cc1 (stereo not drawn) | < 10 | 758 | > 1000 | –
CC(C(=O)O)c1ccc(C[C@H]2CCC[C@@H]2O)cc1-c1ccc(O)cc1 (mixture of isomers) | – | 650 | 20 | –
CC(C(=O)O)c1ccc(CC2CCCC2=O)c(Br)c1 (stereo not drawn) | < 100 | 49 | 23 | –
CC(C(=O)O)c1ccc(CC2CCCC2=O)cc1-c1ccc(OC(F)(F)F)cc1 (stereo not drawn) | 6 | 515 | > 1000 | –

More lines, main results first:

EC50 at 10 min [1] [mM] | IC50 [2] [µM] | IC50 [3] [µM] | SMILES | further results
– | > 1000 | – | CC(C(=O)O)c1ccc(CC2CCCC2=O)c(-c2ccc(O)cc2)c1 (stereo not drawn) | –
< 100 | 174 | 36 | CC(C(=O)O)c1ccc(CC2CCCC2=O)c(-c2ccc(F)cc2)c1 (stereo not drawn) | –
< 100 | 310 | 70 | CC(C(=O)O)c1ccc(CC2CCCC2=O)cc1-c1ccccc1 (stereo not drawn) | –
< 100 | 575 | 150 | CSc1ccc(-c2cc(CC3CCCC3=O)ccc2C(C)C(=O)O)cc1 (stereo not drawn) | –
< 100 | 56 | 420 | Cc1ccc(-c2cc(C(C)C(=O)O)ccc2CC2CCCC2=O)cc1 (stereo not drawn) | –
– | > 1000 | > 1000 | CC(C(=O)O)c1ccc(CC2CCCC2=O)c(-c2ccc(C(=O)O)cc2)c1 (stereo not drawn) | –
< 100 | 54 | 290 | CC(C(=O)O)c1ccc(CC2CCCC2=O)c(-c2ccccc2)c1 (stereo not drawn) | –
25 | 326 | 11 | CC(C(=O)[O-])c1ccc(CC2CCCC2=O)cc1-c1ccc(O)cc1.[Na+] (stereo not drawn) | Activity (Rattus norvegicus [8]): Active; inhibition (Rattus norvegicus [9]): Active; inhibition (Rattus norvegicus [10]): Active; Activity (Rattus norvegicus [11]): Non-toxic
– | 93 | 49 | CC(C(=O)O)c1ccc(CC2CCCC2=O)cc1[N+](=O)[O-] (stereo not drawn) | –
20 | 174 | 36 | CC(C(=O)O)c1ccc(CC2CCCC2=O)cc1-c1ccc(F)cc1 (stereo not drawn) | –
< 100 | 74 | 430 | COc1ccc(-c2cc(CC3CCCC3=O)ccc2C(C)C(=O)O)cc1 (stereo not drawn) | –

Reference: ChEMBL document CHEMBL1811892, “Synthesis and biological evaluation of loxoprofen derivatives” (Bioorg Med Chem, 2011)
